This passage reports Activity, Drug metabolism and EC50 results from ChEMBL document CHEMBL4138311, “Antitumorigenic Properties of Omega-3 Endocannabinoid Epoxides” (J Med Chem, 2018).

Molecules are shown by their SMILES. Calls of active or inactive are those of the source. The rule behind the calls is not given here.

The test system of series [1] is 143B. In words: Induction of apoptosis in human 143B cells at 12.5 by Annexin V-FITC/propidium iodide double staining based flow cytometry relative to control. Format: functional.
Series [2] concerns MG-63. Description: Induction of apoptosis in human MG63 cells at 12.5 by Annexin V-FITC/propidium iodide double staining based flow cytometry relative to control. The class given is functional.
The subject of series [3] is HOS. Description: Induction of apoptosis in human HOS cells at 12.5 by Annexin V-FITC/propidium iodide double staining based flow cytometry relative to control. Format: functional.
In series [4] the target is T1, Fatty-acid amide hydrolase 1 (Sus scrofa, UniProt Q9TUI8).
T1 sequence (Q9TUI8 whole entry): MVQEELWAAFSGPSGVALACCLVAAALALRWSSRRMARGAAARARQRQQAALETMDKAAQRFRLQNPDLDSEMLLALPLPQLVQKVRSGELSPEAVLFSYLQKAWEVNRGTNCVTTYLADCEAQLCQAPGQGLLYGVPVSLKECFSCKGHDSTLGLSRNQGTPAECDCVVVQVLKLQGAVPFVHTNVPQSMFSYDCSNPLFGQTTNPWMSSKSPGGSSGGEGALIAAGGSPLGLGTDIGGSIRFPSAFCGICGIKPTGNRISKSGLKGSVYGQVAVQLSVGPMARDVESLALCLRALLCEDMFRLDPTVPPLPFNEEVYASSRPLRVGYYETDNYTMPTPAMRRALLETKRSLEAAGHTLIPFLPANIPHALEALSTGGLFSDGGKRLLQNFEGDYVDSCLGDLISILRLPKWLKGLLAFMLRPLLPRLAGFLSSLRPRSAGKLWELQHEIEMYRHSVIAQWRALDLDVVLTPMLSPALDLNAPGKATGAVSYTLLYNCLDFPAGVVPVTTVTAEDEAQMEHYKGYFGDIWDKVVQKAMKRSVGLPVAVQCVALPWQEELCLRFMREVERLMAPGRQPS
Description: Drug metabolism in pig forebrain membranes assessed as FAAH-mediated 10,11-EDP formation by measuring hydrolysis rate per mg protein at 20 uM after 40 mins by LC-MS/MS analysis. The class given is ADME, cell membranes, Membrane. In outline: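 Each 0.5 mL reaction held 5 µg membrane protein in the same buffer with 20 µM amide. Reactions were stopped at 40 min with methanol containing 1 mM PMSF and centrifuged. The supernatant was run on C18 LC-MS/MS, negative ESI, MRM for 10,11-EDP (m/z 343.0).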

In series [5] the test system is 143B. Description: Cell cycle arrest in human 143B cells assessed as accumulation at G1 phase after 24 hrs by propidium iodide-staining based flow cytometry (reference value: 56.2 +/- 2.7%). The class given is functional.
The test system of series [6] is 143B. Description: Cell cycle arrest in human 143B cells assessed as accumulation at S phase after 24 hrs by propidium iodide-staining based flow cytometry (reference value: 26.6 +/- 0.4%). The class given is functional.
For series [7], the system named is 143B. Description: Cell cycle arrest in human 143B cells assessed as accumulation at G2 phase after 24 hrs by propidium iodide-staining based flow cytometry (reference value: 17.2 +/- 2.3%). The class given is functional.
Series [8] concerns HOS. Description: Cell cycle arrest in human HOS cells assessed as accumulation at G1 phase after 24 hrs by propidium iodide-staining based flow cytometry (reference value: 47.8 +/- 0.7%). Format: functional.
Series [9] relates to HOS. In words: Cell cycle arrest in human HOS cells assessed as accumulation at S phase after 24 hrs by propidium iodide-staining based flow cytometry (reference value: 37.1 +/- 1.6%). Format: functional.
Series [10] relates to HOS. In words: Cell cycle arrest in human HOS cells assessed as accumulation at G2 phase after 24 hrs by propidium iodide-staining based flow cytometry (reference value: 15.1 +/- 0.97%). Format: functional.
Series [11] concerns MG-63. Description: Cell cycle arrest in human MG63 cells assessed as accumulation at G1 phase after 24 hrs by propidium iodide-staining based flow cytometry (reference value: 62.9 +/- 1.8%). Format: functional.
Series [12] concerns MG-63. In words: Cell cycle arrest in human MG63 cells assessed as accumulation at S phase after 24 hrs by propidium iodide-staining based flow cytometry (reference value: 20.2 +/- 1.8%). Format: functional.
Series [13] relates to MG-63. In words: Cell cycle arrest in human MG63 cells assessed as accumulation at G2 phase after 24 hrs by propidium iodide-staining based flow cytometry (reference value: 16.9 +/- 0.01%). The class given is functional.
Series [14] relates to HUVEC. Description: Anti-angiogenic activity in HUVEC assessed as inhibition of tube formation at 0.5 to 1 uM after 5 hrs by fluorescent microscopy based matrigel assay. The settings on record: Homo sapiens. The class given is functional, cell-based. The essentials: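 HUVEC at passage 2 were grown to 80% confluency, and 15,000 cells were plated on Matrigel pre-set 1 h at 37 °C. Cells got vehicle, 0.5 or 1 μM compound, with no-matrix and vinblastine controls, in duplicate wells for 5 h at 37 °C. After washing, cells were stained 30 min at 37 °C. Fluorescence images were scored for tube formation with an angiogenesis analyzer.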

Series [15] has as its system HUVEC. In words: Cytotoxicity against HUVEC assessed as reduction in cell viability at 1 uM after 24 hrs by cell-titer blue assay. The class given is cell-based. The settings on record: human.
The subject of series [16] is 143B. In words: Cytotoxicity against human 143B cells assessed as reduction in cell viability at 12.5 uM after 24 hrs by cell-titer blue assay. Format: functional, cell-based.
Series [17] has as its system 143B. Description: Cytotoxicity against human 143B cells assessed as reduction in cell viability at 25 uM after 24 hrs by cell-titer blue assay. The class given is functional, cell-based.
The test system of series [18] is HOS. In words: Antimigratory activity in human HOS cells at 5 uM after 6 to 10 hrs by wound-healing assay. Format: functional, cell-based. In outline:
(§1)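 A confluent monolayer of HOS, 143B or MG63 cells (DMEM, 10% FBS) was scratched with a pipette tip, then given fresh medium with 5 μM compound or vehicle at 37 °C, 5% CO₂. Images were taken every 2 h and wound area normalized to 100% at 0 h. Results are the ratio of wound remaining, treated to control, at 6 and 10 h.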

The test system of series [19] is 143B. Description: Antimigratory activity in human 143B cells at 5 uM measured after 10 hrs by wound-healing assay. Format: functional, cell-based. The essentials: as §1
Series [20] deals with MG-63. In words: Antimigratory activity in human MG63 cells at 5 uM measured after 10 hrs by wound-healing assay. The class given is functional, cell-based. In outline:
as §1

In series [21] the test system is 143B. Description: Induction of apoptosis in human 143B cells at 12.5 in presence of rimonabant by Annexin V-FITC/propidium iodide double staining based flow cytometry relative to control. The class given is functional.
For series [22], the system named is 143B. In words: Induction of apoptosis in human 143B cells at 12.5 in presence of AM 630 by Annexin V-FITC/propidium iodide double staining based flow cytometry relative to control. The class given is functional.
Series [23] concerns MG-63. In words: Antimigratory activity in human MG63 cells at 5 uM measured after 6 hrs by wound-healing assay. Format: functional, cell-based. The essentials: as §1
Series [24] relates to 143B. Description: Antimigratory activity in human 143B cells at 5 uM measured after 10 hrs in presence of CB1 receptor antagonist rimonabant by wound-healing assay. Format: functional, cell-based.
The target of a further series is Cannabinoid receptor 1 (Homo sapiens, UniProt P21554). Description: Agonist activity at N-terminal FLAG-tagged human CB1 receptor transfected in human HTLA cells assessed as induction of beta-arrestin-recruitment after 8 to 14 hrs by bright-glo luminescence based assay. Format: functional, cell-based. The essentials: (§2)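 HTLA cells (DMEM, 10% FBS, puromycin 2 μg/mL, hygromycin B 100 μg/mL) were seeded at 20,000 per well on poly-L-lysine and transfected after 18–24 h with CNR1 or CNR2 Tango plasmid, 0.1 μg/well. After 36–48 h they were starved 4 h in 1% dialyzed FBS, or 30 min with 1 μM AUDA for epoxides. Log-dose compound was added for 8–14 h, then Bright-Glo luminescence read. RLU was normalized to % receptor response and fitted to a dose-response curve.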
Sequence of Cannabinoid receptor 1 (P21554 whole entry): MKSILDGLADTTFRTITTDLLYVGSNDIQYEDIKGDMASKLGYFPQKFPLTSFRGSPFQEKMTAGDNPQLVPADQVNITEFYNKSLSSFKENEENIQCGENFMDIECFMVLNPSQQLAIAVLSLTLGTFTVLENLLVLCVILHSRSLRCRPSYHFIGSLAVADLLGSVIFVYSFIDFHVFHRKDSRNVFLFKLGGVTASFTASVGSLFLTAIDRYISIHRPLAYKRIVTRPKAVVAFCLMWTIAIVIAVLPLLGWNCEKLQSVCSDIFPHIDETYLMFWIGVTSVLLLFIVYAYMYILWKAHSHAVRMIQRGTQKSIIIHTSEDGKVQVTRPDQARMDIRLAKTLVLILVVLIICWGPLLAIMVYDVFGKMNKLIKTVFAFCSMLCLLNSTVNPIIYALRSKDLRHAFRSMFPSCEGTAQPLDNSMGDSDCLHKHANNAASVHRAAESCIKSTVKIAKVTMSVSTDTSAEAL

A further series concerns the target Cannabinoid receptor 2 (Homo sapiens, UniProt P34972). In words: Agonist activity at N-terminal FLAG-tagged human CB2 receptor transfected in human HTLA cells assessed as induction of beta-arrestin-recruitment after 8 to 14 hrs by bright-glo luminescence based assay. The class given is functional, cell-based. In outline: as §2

Sequence of Cannabinoid receptor 2 (P34972 whole entry): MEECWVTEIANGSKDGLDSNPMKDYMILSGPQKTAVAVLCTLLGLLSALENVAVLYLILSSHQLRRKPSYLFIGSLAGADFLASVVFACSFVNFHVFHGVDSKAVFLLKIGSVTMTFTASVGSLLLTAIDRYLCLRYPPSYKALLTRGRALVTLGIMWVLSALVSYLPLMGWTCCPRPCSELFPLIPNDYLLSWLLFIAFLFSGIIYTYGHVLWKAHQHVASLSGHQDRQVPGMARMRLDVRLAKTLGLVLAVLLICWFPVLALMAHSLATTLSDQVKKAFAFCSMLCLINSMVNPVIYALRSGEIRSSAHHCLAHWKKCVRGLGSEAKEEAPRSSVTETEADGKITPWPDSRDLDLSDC

As for `CC/C=C\C/C=C\C/C=C\CC1OC1C/C=C\C/C=C\CCC(=O)NC(C)CO` (configuration not stated), the Activity is listed as 18.8% with 143B [1]; 17.5% in the series with MG-63 [2]; 20.2% in the series on HOS [3]; 50.1% in the series on 143B [5]; 41.8% in the series with 143B [6]; 8.1% with 143B [7]. Moreover, the Activity is listed as 55.8% with HOS [8]; 24.3% with HOS [9]; 20% in the series with HOS [10]; 76.7% in the series on MG-63 [11]; 10.8% with MG-63 [12]; 12.5% in the series with MG-63 [13]. For the same compound, the Activity result in the series with HUVEC [15] is “Non-Toxic”. The Drug metabolism in series [4] is 0.99 pmol/min. In the series with HUVEC [14], the result was Active.
Regarding `CC/C=C\CC1OC1C/C=C\C/C=C\C/C=C\C/C=C\CCC(=O)NCCO` (configuration not stated), the outcome in the series with 143B [16] was inactive. In the series with 143B [17], the outcome was Active.
On to `CC/C=C\C/C=C\CC1OC1C/C=C\C/C=C\C/C=C\CCC(=O)NCCO` (configuration not stated), for which the result in the series on 143B [16], with 143B [17] and in the series on MG-63 [20] was Active. Besides, the Activity was determined as 9.95% in the series with 143B [1]; 16.9% in the series on MG-63 [2]; 19.6% in the series on HOS [3]; 13.03% in the series with 143B [21]; 9.2% in the series on 143B [22]. Also, the outcome in the series with HOS [18], with 143B [19] and in the series on MG-63 [23] was inactive.
As for `CC/C=C\C/C=C\C/C=C\CC1OC1C/C=C\C/C=C\CCC(=O)NCCO` (configuration not stated), the result in the series with 143B [16], in the series on 143B [17], with 143B [19] and in the series on HUVEC [14] was Active. The Activity with 143B [1] was determined as 17.92%; in the series with MG-63 [2] it was 26.6%; in the series with HOS [3], 31.1%; in the series on 143B [5] it was 50.7%; with 143B [6], 28.9%; with 143B [7], 21.1%. The Activity with HOS [8] turned out to be 67.2%; in the series with HOS [9] it was 20.3%; in the series on HOS [10] it was 12.4%; in the series on MG-63 [11] it was 67.7%; in the series with MG-63 [12] it was 17.9%; with MG-63 [13] it was 14.4%. The Activity entry is on record as “Non-Toxic” in the series with HUVEC [15], 7.44% in the series with 143B [21] and 10.9% in the series with 143B [22]. Besides, the result with 143B [24] was inactive. Also, the Drug metabolism in series [4] was found to be 30 pmol/min. Further, the EC50 at Cannabinoid receptor 1 stood at 0.00043 µM; at Cannabinoid receptor 2 it was 0.0225 µM.
In the case of `CC/C=C\C/C=C\C/C=C\CC1OC1C/C=C\C/C=C\CCC(=O)NCCCO` (configuration not stated), the Activity in the series on 143B [1] came out at 25.7%; in the series on MG-63 [2], 15.2%; in the series with HOS [3], 17.1%; in the series with 143B [5], 52.2%; in the series with 143B [6], 24%; in the series with 143B [7] it was 23.7%. Also, the Activity with HOS [8] stood at 62.2%; in the series with HOS [9], 20.7%; with HOS [10], 17.1%; with MG-63 [11] it was 63.5%; in the series on MG-63 [12], 19%; with MG-63 [13], 17.5%. Besides, in the series on HUVEC [15], the Activity entry was “Non-Toxic”. For the same compound, the result in the series with HUVEC [14] was Active.
As to `CCC1OC1C/C=C\C/C=C\C/C=C\C/C=C\C/C=C\CCC(=O)NCCO` (configuration not stated), in the series on 143B [16], the outcome was inactive. Further, in the series on 143B [17], the result was Active.
Regarding `CC/C=C\C/C=C\C/C=C\CC1OC1C/C=C\C/C=C\CCC(=O)NC1CC1` (configuration not stated), the Activity came out at 21.3% in the series on 143B [1]; 17.1% in the series with MG-63 [2]; 27.2% in the series on HOS [3]; 54.2% in the series with 143B [5]; 22.9% in the series on 143B [6]; 22.9% in the series with 143B [7]. Moreover, the Activity in the series with HOS [8] was found to be 54.4%; with HOS [9] it was 30.5%; with HOS [10] it was 15.1%; in the series on MG-63 [11] it was 59.6%; in the series on MG-63 [12], 23.1%; with MG-63 [13], 16.9%. Also, the Activity entry with HUVEC [15] is “Non-Toxic”. In addition, the Drug metabolism in [4] was 5.17 pmol/min. Besides, in the series on HUVEC [14], the outcome was Active.
Take `CC/C=C\C/C=C\C/C=C\C/C=C\CC1OC1C/C=C\CCC(=O)NCCO` (configuration not stated): the result in the series with 143B [16], with 143B [17] and with MG-63 [20] was Active. Besides, the Activity worked out at 8.75% with 143B [1]; 16.4% with MG-63 [2]; 17.1% in the series on HOS [3]; 14.6% with 143B [21]; 10.1% with 143B [22]. Also, the outcome in the series with HOS [18] and in the series on 143B [19] was inactive.
